Results from ChEMBL document CHEMBL1156418, “Identification and phenotypic characterization of a beta-lactam-dependent, methicillin-resistant Staphylococcus aureus strain” (2007).
In brackets after ≈: the same amount, converted by molar mass. Activity calls are given as the source filed them. The rule behind the calls is not given here.

Legend:
Staphylococcus aureus [1] = test: Antibacterial activity against methicillin-resistant Staphylococcus aureus 2884; format: functional
Staphylococcus aureus [2] = test: Antibacterial activity against methicillin-resistant Staphylococcus aureus 2884 isolate at 5 ug by disc diffusion method; format: functional; conditions: read-out: IZ
Outline: (§1)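 Disk diffusion on 100-mm Mueller-Hinton agar plates inoculated with a 0.5 McFarland suspension. Disks: oxacillin 5 μg, cefoxitin 30 μg, ceftobiprole 30 μg, amoxicillin-clavulanic acid 20/10 μg, ofloxacin 5 μg, imipenem 10 μg. Inhibition zone diameters were read per CLSI and CASFM guidelines.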

Staphylococcus aureus [3] = test: Antibacterial activity against methicillin-resistant Staphylococcus aureus 2884 isolate by disc diffusion method; format: functional; outline: as §1
Staphylococcus aureus [4] = test: Antibacterial activity against oxacillin-dependent methicillin-resistant Staphylococcus aureus 2884D isolate at 5 ug by disc diffusion method; format: functional, organism-based; outline: as §1
Staphylococcus aureus [5] = test: Antibacterial activity against methicillin-resistant Staphylococcus aureus 2884 isolate at 30 ug by disc diffusion method; format: functional, organism-based; outline: as §1
Staphylococcus aureus [6] = test: Antibacterial activity against oxacillin-dependent methicillin-resistant Staphylococcus aureus 2884D isolate; format: functional
Staphylococcus aureus [7] = test: Antibacterial activity against oxacillin-dependent methicillin-resistant Staphylococcus aureus 2884D isolate assessed as decrease in log bacterial count at >= 256 ug/ml; format: functional
Staphylococcus aureus [8] = test: Antibacterial activity against methicillin-resistant Staphylococcus aureus 2884 isolate assessed as decrease in log bacterial count at 1 ug/ml; format: functional
Staphylococcus aureus [9] = test: Effect on blaZ gene expression in oxacillin-dependent methicillin-resistant Staphylococcus aureus 2884D isolate at 0.5 ug/ml by RT-PCR; format: functional, organism-based
Outline: (§2)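 TaqMan real-time RT-PCR on RNA from exponential-phase cells grown with or without 0.5 μg/ml oxacillin; the dependent strain was also grown on blood agar without oxacillin. Each reaction used 25 ng total RNA, 500 nM primers and 100 nM probe. Cycling: 48°C 30 min, 95°C 10 min, then 40 × (95°C 15 s, 60°C 1 min). Quantified by C_T against a standard curve, expressed relative to 16S; triplicate runs.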

Staphylococcus aureus [10] = test: Effect on blaZ gene expression in oxacillin-dependent methicillin-resistant Staphylococcus aureus 2884D isolate at 0.5 ug/ml in presence of blood agar by RT-PCR; format: functional, organism-based; outline: as §2
Staphylococcus aureus [11] = test: Induction of blaR1 gene expression in methicillin-resistant Staphylococcus aureus 2884 isolate by RT-PCR; format: functional, organism-based; outline: as §2
Staphylococcus aureus [12] = test: Induction of blaI mRNA expression in methicillin-resistant Staphylococcus aureus 2884 isolate by RT-PCR; format: functional, organism-based; outline: as §2
Staphylococcus aureus [13] = test: Induction of blaI mRNA expression in oxacillin-dependent methicillin-resistant Staphylococcus aureus 2884D isolate by RT-PCR; format: functional, organism-based; outline: as §2
Staphylococcus aureus [14] = test: Decrease in PBP2 gene expression in oxacillin-dependent methicillin-resistant Staphylococcus aureus 2884D isolate by RT-PCR; format: functional, organism-based; outline: as §2
Staphylococcus aureus [15] = test: Effect on vraSR gene expression in oxacillin-dependent methicillin-resistant Staphylococcus aureus 2884D isolate in presence of blood agar by RT-PCR; format: functional, organism-based; outline: as §2
Staphylococcus aureus [16] = test: Induction of blaR1 gene expression in oxacillin-dependent methicillin-resistant Staphylococcus aureus 2884D isolate by RT-PCR; format: functional, organism-based; outline: as §2

CO[C@@]1(NC(=O)Cc2cccs2)C(=O)N2C(C(=O)O)=C(COC(N)=O)CS[C@@H]21 (single isomer, unassigned) [CEFOXITIN]
MIC (Staphylococcus aureus [1]): 32 µg/mL (≈ 74.9 µM) | zone of inhibition at 5 µg/disc (Staphylococcus aureus [2]): 13 mm

Nc1nc(/C(=N/O)C(=O)N[C@@H]2C(=O)N3C(C(=O)O)=C(/C=C4\CCN([C@@H]5CCNC5)C4=O)CS[C@H]23)ns1 [CEFTOBIPROLE]
MIC (Staphylococcus aureus [1]): 2 µg/mL (≈ 3.74 µM) | inhibition zone (IZ) (Staphylococcus aureus [3]): 34 mm

C[C@@H](O)[C@H]1C(=O)N2C(C(=O)O)=C(SCCNC=N)C[C@H]12 [IMIPENEM ANHYDROUS]
MIC (Staphylococcus aureus [1]): 8 µg/mL (≈ 26.7 µM)

CC1COc2c(N3CCN(C)CC3)c(F)cc3c(=O)c(C(=O)O)cn1c23 (stereo unspecified) [OFLOXACIN]
Activity (Staphylococcus aureus [4]): inactive | zone of inhibition at 5 µg/disc (Staphylococcus aureus [2]): 15 mm | Activity (Staphylococcus aureus [5]): inactive

Cc1onc(-c2ccccc2)c1C(=O)N[C@@H]1C(=O)N2[C@@H]1SC(C)(C)[C@@H]2C(=O)O [OXACILLIN]
MIC (Staphylococcus aureus [1]): 64 µg/mL (≈ 159 µM) | MIC (Staphylococcus aureus [6]): ≥ 256 µg/mL | CFU/ml (Staphylococcus aureus [7]): 3 | CFU/ml (Staphylococcus aureus [8]): 4 | zone of inhibition at 5 µg/disc (Staphylococcus aureus [2]): 15 mm | Activity (Staphylococcus aureus [9]): inactive | Activity (Staphylococcus aureus [10]): inactive | Activity (Staphylococcus aureus [11]): inactive | Activity (Staphylococcus aureus [12]): Active | Activity (Staphylococcus aureus [13]): inactive | Activity (Staphylococcus aureus [14]): Active | Activity (Staphylococcus aureus [15]): inactive | Activity (Staphylococcus aureus [16]): Active
